High-throughput results as filed in PubChem.
T cruzi repl: inhibitors of intracellular T. cruzi growth, primary screen, luminescence, NIH3T3 host cells; T. cruzi beta-gal in NIH3T3, 90 h; inhibition, % (concentration not given with the values); 1.4% of 300,000 active; AID 1885, 2009;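 active means mean inhibition across valid replicates above about 55%, limit read from the data; inconclusive means mean below that limit but half or more replicates reach it; inactive means mean below it, under half of replicates reach it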;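 further: signal also drops with host cell toxicity which is not excluded here; 0% = plate median of DMSO wells and 100% = zero luminescence signal; higher percent means less beta-gal luminescence so fewer parasites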
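System – NIH/3T3 host cells with β-galactosidase reporter T. cruzi · Doses – single 50 nL compound addition per well in DMSO · Reagent – 5000 T. cruzi trypomastigotes/well · Medium – Low-serum DMEM with 2% FBS · Timing – ≥90 h infection period, 3 h prior cell attachment · Evaluation – parasite load inhibition, % · Technique – GalScreen luminescence, 60 min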
PolyA inhibitor: polyadenylation inhibitors in yeast reporter cells, primary screen, luminescence, S. cerevisiae | S. cerevisiae SKY197-pL101 polyadenylation reporter, beta-gal luminescence; efflux-impaired pdr1/pdr3 knockout yeast; score 100 = 6 SD above DMSO | 0.02% of 300,000 active | activity score, % at 12 µM | AID 1875, 2009;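 active means lowest replicate activity score at least 50, where 100 means six control SD above control mean; inconclusive means lowest score under 50 but half or more replicates reach 50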;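 further: yeast exposed to compound for 9 h at 30 °C; higher score means more reporter readthrough which indicates perturbed polyadenylation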
Beta apoptosis: inhibitors of cytokine-induced beta cell apoptosis, primary screen, luminescence; INS-1E cytokine-induced death, ATP luminescence, 48 h; percent of positive-control rescue, neutral wells zero; protection from apoptosis, % (no concentration beside the values); 0.8% of 300,000 active;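 active means Every replicate reaches about 75%, or at least half do and their mean reaches it too, limit read from the data; inconclusive means At least half of replicates reach the limit but their mean does not; inactive means Under half of replicates reach the limit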;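 further: 0% = cytokine-treated negative control wells and 100% = positive control rescue; higher means more ATP so stronger rescue from cytokine killing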
CSC inhib: cancer stem cell viability inhibitors, primary screen, luminescence | AID 2717, 2010 | 1.1% of 300,000 active | inhibition, % at 7.5 µM | cancer stem cell-like cells viability; in the data active means inhibition above about 75%; inconclusive means no clear call, values can overlap the other calls; tested in HMLE shEcad cells
HIF act: HIF pathway transcriptional activators, primary screen, cell-based, U2OS HRE-luciferase, luminescence | U2OS HRE-luciferase reporter; normalized: DMSO 0%, desferrioxamine 100% | activation, % at 7.5 µM (by protocol) | 0.32% of 300,000 active | AID 1910, 2009;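 active means mean activation of at least 10% of the iron chelator positive control signal, with at least half of replicates also reaching 10%; inconclusive means mean and replicate majority disagree about reaching 10%; inactive means mean and most replicates under 10%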
Calb FLC: C. albicans growth inhibition with fluconazole, primary screen, CaCi-2 strain, Alamar Blue fluorescence | AID 1979, 2009 | 0.57% of 300,000 active | growth inhibition, % (concentration not given with the values) | C. albicans CaCi-2 + fluconazole, 48 h;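 active means growth inhibition above about 58% in most replicates, limit read from the data, passing the limit was not always enough; inconclusive means exactly half the replicates above a set limit; inactive means most replicates below a set limit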;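 further: all wells also contain fluconazole at 8 µg/ml as a sub-toxic cotreatment; 0% = median of DMSO wells and 100% = median of geldanamycin control wells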
* marks the source's active call; other numbers are inactive results; ? = inconclusive; . = no result given; + = active, no number. Hits are enriched below; roughly 3.1% of the tested compounds scored in any of these assays.

SMILES	T cruzi repl	PolyA inhibitor	Beta apoptosis	CSC inhib	HIF act	Calb FLC
O=C1/C(=N\S(=O)(=O)c2cccs2)C([n+]2cccc(Cc3ccccc3)c2)=C([O-])c2ccccc21	12	-1	101*	54	1	9
Cc1cc(C)c2c(N)c(C(=O)c3ccc(Cl)cc3)sc2n1	45	-10	12	34	1	0
COc1ccccc1C(C)NCC(=O)NC(=O)NCc1ccco1 (stereo unspecified)	0	-2	.	8	0	-9
O=C(N/N=C\c1ccc(-c2ccc([N+](=O)[O-])cc2)o1)c1ccc2c(c1)OCO2	33	7	0	-2	0	31
COCC(C)n1c(SCC(=O)Nc2sccc2C(N)=O)nc2ccccc2c1=O (stereo unspecified)	.	.	-2	-9	.	.
Cc1cc(Br)ccc1NC(=O)CNC(=O)CSc1ncccn1	.	.	-2	8	.	.
CC1=C(C(=O)OCc2ccccc2)C(c2ccccc2OS(=O)(=O)c2ccc(C)cc2)NC(=O)N1CCCC(=O)O (stereo unspecified)	5	14	-1	-7	0	6
COc1ccc(C(=O)NC(=S)NNC(=O)c2cnccn2)cc1	22	7	77*	88*	2	118*
Cc1ccc(S(=O)(=O)Nc2ccc(C(OC(=O)c3ccccc3[N+](=O)[O-])(C(F)(F)F)C(F)(F)F)cc2)cc1	19	11	110*	107*	0	-6
Cc1cc(Nc2cccc(Cl)c2)nc(NCc2ccccc2)n1	58*	-13	107*	108*	0	?
COc1cccc(NC(=S)N(CCCN2CCOCC2)C(C)c2cc3ccccc3o2)c1 (stereo unspecified)	18	-12	-9	-6	1	-1
O=C(Nc1ccncc1)Nc1cc(Cl)ccc1Cl	57*	-3	9	9	-1	43
COc1ccc(Br)cc1C(=O)Nc1ccccc1N1CCN(C(=O)c2ccccc2)CC1	59*	10	18	7	-30	1
CC(=O)/C(=C\N(C)C)Sc1ccc(Cl)cc1	4	10	.	-4	0	-1
Cc1ccc2[nH]c(=O)c(CN(CCCN(C)C)C(=S)NCCc3ccccc3)cc2c1	84*	4	0	7	-1	10
COc1ccc(/C=C/c2nc3ccccc3n2C)cc1	10	14	106*	88*	-6	1
O=C(NC1CCCCC1)C(c1ccncc1)N(Cc1ccccc1)C(=O)c1ccc(-c2ccccc2)[nH]1 (stereo unspecified)	70*	4	4	38	1	48
CCOC(=O)CC1C(=O)NCCN1S(=O)(=O)c1ccc(NC(C)=O)cc1 (stereo unspecified)	-14	9	2	-11	0	5
c1ccc(-c2ccccc2OCCCCn2ccnc2)cc1	24	3	9	-8	-1	-38
COc1ccc(C(CC(=O)O)NS(=O)(=O)c2ccc3c(c2)N(C(C)=O)CC(C)O3)cc1 (stereo unspecified)	-6	10	0	-12	.	-8
O=C(NCCOc1ccccc1)c1ccccc1[N+](=O)[O-]	-11	6	-10	-2	1	-15
Cc1ccc(N2C(=O)C3C(C2=O)N2C(c4cccs4)C4C(=O)N(c5ccc(C)cc5)C(=O)C4N2C3c2cccs2)cc1 (stereo unspecified)	-14	14	1	-13	0	-3
CS(=O)(=O)Nc1ccccc1C(=O)Nc1cc(Cl)cc(Cl)c1	-25	-2	64	59	0	51
COc1ccc(N2CCN(C(=O)CN3CCN(c4nc(-c5ccc(F)cc5)cs4)CC3)CC2)cc1	3	2	45	1	-34	20
CCCN(CCC)CC(O)Cn1cc(/C=C/C(=O)c2ccccc2)c2ccccc21 (stereo unspecified)	41	6	.	.	0	1
SMILES	T cruzi repl	PolyA inhibitor	Beta apoptosis	CSC inhib	HIF act	Calb FLC
C=CC[C@]12CCc3sccc3C1N(c1ccc(C(=O)OCC)cc1)C2=O (stereo partly specified)	.	.	-4	1	.	.
Cc1cccc(Cn2nnc3c2C(=O)c2ccccc2C3=O)c1	61*	-32	110*	-14	-1	-10
OCC1(Cc2cccc(F)c2)CCN(Cc2cccc3nccnc23)CC1	7	3	-1	0	0	12
CC1(C)CC[C@]2(C(=O)O)CC[C@]3(C)C(=CC[C@@H]4[C@@]5(C)CC[C@H](O[C@@H]6O[C@H](C(=O)O)[C@@H](O)[C@H](O[C@@H]7OC[C@H](O)[C@H](O)[C@H]7O)[C@H]6O)C(C)(C)[C@@H]5CC[C@]43C)[C@@H]2C1	.	.	109*	99*	.	.
Cc1ccc(-c2nc3cc(Br)cnc3nc2-c2ccc(C)cc2)cc1	58*	-16	13	57	1	-6
COc1ccc(C(=O)N/C(=C/c2cccs2)c2nc3ccccc3[nH]2)cc1OC	-7	25	1	-2	0	12
